Measurements from ChEMBL document CHEMBL5316351, “Development of a Covalent Inhibitor of c-Jun N-Terminal Protein Kinase (JNK) 2/3 with Selectivity over JNK1” (J Med Chem, 2023).
The source made the active and inactive calls. No cut-off for these calls is given here.

What was measured:
[1] = biological target: T1, Mitogen-activated protein kinase 8 (Homo sapiens, UniProt P45983); test: Inhibition of His-tagged human recombinant JNK1 expressed in insect cells incubated for 1 hr in presence of ATP by Z'-Lyte assay; parameters: species or system Insect cell
[2] = biological target: T2, Mitogen-activated protein kinase 9 (Homo sapiens, UniProt P45984); test: Inhibition of His-tagged human recombinant JNK2 expressed in baculovirus expression system incubated for 1 hr in presence of ATP by Z'-Lyte assay
Target sequence in this assay (P45984 whole entry): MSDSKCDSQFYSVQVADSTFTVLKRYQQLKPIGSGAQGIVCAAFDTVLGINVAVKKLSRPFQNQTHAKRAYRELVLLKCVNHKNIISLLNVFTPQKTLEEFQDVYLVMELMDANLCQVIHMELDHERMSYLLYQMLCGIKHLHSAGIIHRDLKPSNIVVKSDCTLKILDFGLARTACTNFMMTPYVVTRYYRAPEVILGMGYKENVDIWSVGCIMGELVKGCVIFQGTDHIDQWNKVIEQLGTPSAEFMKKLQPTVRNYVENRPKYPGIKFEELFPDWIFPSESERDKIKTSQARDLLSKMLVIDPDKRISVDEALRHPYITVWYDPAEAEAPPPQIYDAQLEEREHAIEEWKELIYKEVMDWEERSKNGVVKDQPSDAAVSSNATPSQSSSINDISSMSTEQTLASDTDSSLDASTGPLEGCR

Homo sapiens [3] = species: Homo sapiens; test: Selectivity ratio of IC50 for His-tagged human recombinant JNK1 expressed in insect cells to His-tagged human recombinant JNK2 expressed in baculovirus expression system
Summary of the method: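 Z′-Lyte kinase assays of JNK1 and JNK2 with 100 μM ATP and 1 h compound incubation. Fixed time point IC50 was determined in duplicate. The selectivity ratio is JNK1 IC50 over JNK2 IC50.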

[4] = Antiproliferative activity against human HAP1 cells assessed as inhibition of cell growth incubated for 3 days by CellTiter-Glo luminescent assay; format: functional, cell-based; details: HAP1, 72 h
[5] = biological target: T3, 1-phosphatidylinositol 3-phosphate 5-kinase (Homo sapiens, UniProt Q9Y2I7); test: Inhibition of Nano-Luc fused PIKFYVE (unknown origin) expressed in HEK293T cells pretreated for 3 hrs followed by K8-tarcer addition and measured after 1 hr by NanoBRET assay; format: cell-based
[6] = biological target: T3, 1-phosphatidylinositol 3-phosphate 5-kinase; test: Inhibition of PIKFYVE in human MDA-MB-231 cells assessed as vacuole formation at 4 uM measured after 3 days by bright field microscopy; format: cell-based; details: time 3.0 day
Summary of the method: (§1)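 MDA-MB-231 cells (DMEM, 10% FBS) seeded, next day treated with inhibitor or DMSO; after 3 days imaged by bright-field microscopy at 20× for vacuoles.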

MM1.S [7] = test: Induction of apoptosis in human MM1.S cells assessed as increase in caspase-3 cleavage at 0.5 to 2.5 uM incubated for 24 hrs by immunoblot analysis; format: functional, cell-based; details: dose 0.5-2.5 µM
ANBL-6 [8] = test: Antiproliferative activity against Bortezomib-resistant human ANBL-6 cells assessed as inhibition of cell growth incubated for 72 hrs by CellTiter-Glo luminescent assay; format: functional, cell-based
[9] = biological target: T2, Mitogen-activated protein kinase 9; test: Covalent binding affinity to JNK2 in human MM1.S cells incubated for 6 hrs by biotin-JNK-IN-7 probe based pull-down competition based analysis; format: cell-based
Summary of the method: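 MM.1S cells exposed to compound or DMSO 6 h; lysed in HEPES pH 7.4/NP-40 buffer; lysates incubated with 1 μM biotin-JNK-IN-7 overnight at 4 °C then 2 h room temperature; streptavidin pull-down 2–3 h at 4 °C; bound JNK1/JNK2 detected by western blot.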
Target sequence in this assay (P45984 whole entry, looked up): as the sequence (P45984 whole entry) above

MM1.S [10] = test: Induction of apoptosis in human MM1.S cells at 250 nM by AnnexinV/PI staining based flow cytometry; format: functional, cell-based
ANBL-6 [11] = test: Antiproliferative activity against wild type human ANBL-6 cells assessed as inhibition of cell growth incubated for 72 hrs by CellTiter-Glo luminescent assay; format: functional, cell-based
[12] = biological target: T2, Mitogen-activated protein kinase 9; test: Binding affinity to wild type N-terminal GST-tagged human recombinant JNK2 (1 to 364 residues) expressed in Escherichia coli in presence of ATP measured every 0.5 mins for 120 mins by fluorescence based analysis
Target sequence in this assay (P45984 whole entry, looked up): as the sequence (P45984 whole entry) above

MM1.S [13] = test: Induction of apoptosis in human MM1.S cells assessed as increase in PARP cleavage at 0.5 to 2.5 uM incubated for 24 hrs by immunoblot analysis; format: functional, cell-based; details: dose 0.5-2.5 µM
MM1.S [14] = test: Antiproliferative activity against human MM1.S cells assessed as inhibition of cell growth rate measured after 72 hrs by CellTiter-Glo luminescent assay; format: functional
HAP1 = test: Antiproliferative activity against human HAP1 cells assessed as inhibition of cell growth incubated for 3 days in presence of VX745 by CellTiter-Glo luminescent assay; format: functional, cell-based; details: time 3.0 day
[15] = biological target: T3, 1-phosphatidylinositol 3-phosphate 5-kinase; test: Inhibition of PIKFYVE in human MDA-MB-231 cells assessed as vacuole formation at 1 uM measured after 3 days by bright field microscopy; format: cell-based; details: time 3.0 day; summary of the method: as §1
[16] = biological target: T3, 1-phosphatidylinositol 3-phosphate 5-kinase; test: Inhibition of wild type partial length human PIKFYVE (F1512 to C2098 residues) expressed in mammalian expression system at 1 uM by KinomeScan analysis
Summary of the method: (§2)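 KINOMEscan (ScanMAX) binding panel of >400 kinases, compound tested at 1 μM; reported as percent inhibition/score.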

Homo sapiens [17] = species: Homo sapiens; test: Inhibition of CK1gamma (unknown origin) at 1 uM by KinomeScan analysis
Summary of the method: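 KINOMEscan ScanMAX panel screened at 1 μM compound.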

SUM159PT = test: Inhibition of CK1gamma in human SUM159 cells at 1 uM by KiNativ Profiling analysis; format: cell-based
Summary of the method: (§3)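 SUM159 cells treated with 1 μM compound, collected, PBS-washed and frozen; lysates probed with ATP/ADP-biotin acyl probe labelling catalytic lysine (KiNativ); protection from labelling measured.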

[18] = biological target: T4, Mitogen-activated protein kinase 14 (Homo sapiens, UniProt Q16539); test: Inhibition of p38alpha in human SUM159 cells at 1 uM by KiNativ Profiling analysis; format: cell-based; details: SUM159PT
Summary of the method: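 SUM159 cells treated with 1 μM compound, then washed with PBS and frozen. Lysates were chased with a nonspecific ATP or ADP-biotin probe that labels the conserved catalytic lysine.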

[19] = biological target: T4, Mitogen-activated protein kinase 14; test: Inhibition of wild type full length human p38 alpha (M1 to S360 residues) expressed in bacterial expression system at 1 uM by KinomeScan analysis; summary of the method: as §2
[20] = biological target: T2, Mitogen-activated protein kinase 9; test: Covalent binding affinity to JNK2 (unknown origin) assessed as Cys116 labelling at protein:compound concentration ratio of 1:5 incubated for 1 hr by capillary electrophoresis MS/MS analysis
Summary of the method: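 Purified JNK2 (5 μg) incubated 1 h at room temperature with 5-fold molar excess compound; intact mass by LC/MS, then trypsin digest and capillary electrophoresis-MS/MS database search for modified residue.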
Target sequence in this assay (P45984 whole entry, looked up): as the sequence (P45984 whole entry) above

[21] = biological target: T3, 1-phosphatidylinositol 3-phosphate 5-kinase; test: Inhibition of PIKFYVE in human SUM159 cells at 1 uM by KiNativ Profiling analysis; format: cell-based; details: SUM159PT; summary of the method: as §3
[22] = biological target: T3, 1-phosphatidylinositol 3-phosphate 5-kinase; test: Binding affinity to wild type partial length human PIKFYVE (F1512 to C2098 residues) expressed in mammalian expression system by KdELECT kinase assay
[23] = biological target: T1, Mitogen-activated protein kinase 8; test: Inhibition of wild type full length human JNK1 expressed in mammalian expression system at 1 uM by KinomeScan analysis; summary of the method: as §2
[24] = biological target: T2, Mitogen-activated protein kinase 9; test: Inhibition of wild type full length human JNK2 (M1 to Q382 residues) expressed in mammalian expression system at 1 uM by KinomeScan analysis; summary of the method: as §2
Target sequence in this assay (P45984 whole entry, looked up): as the sequence (P45984 whole entry) above

[25] = biological target: Mitogen-activated protein kinase 10 (Homo sapiens) (UniProt P53779); test: Inhibition of human full length recombinant JNK3 at 1 uM by KinomeScan analysis; summary of the method: as §2
[26] = biological target: T2, Mitogen-activated protein kinase 9; test: Inhibition of JNK2 in human SUM159 cells at 1 uM by KiNativ Profiling analysis; format: cell-based; details: SUM159PT; summary of the method: as §3
Target sequence in this assay (P45984 whole entry, looked up): as the sequence (P45984 whole entry) above

[27] = biological target: Aurora kinase B (Homo sapiens) (UniProt Q96GD4); test: Inhibition of Aurora B kinase (unknown origin)
[28] = biological target: CDK7/Cyclin H/MNAT1 (Homo sapiens) (UniProt P51946+P50613+P51948); test: Inhibition of CDK7/Cyclin H/MAT1 (unknown origin); format: protein-complex assay
[29] = biological target: Epidermal growth factor receptor (Homo sapiens) (UniProt P00533); test: Inhibition of EGFR (unknown origin)
[30] = biological target: Epithelial discoidin domain-containing receptor 1 (Homo sapiens) (UniProt Q08345); test: Inhibition of DDR1 (unknown origin)
Homo sapiens [31] = species: Homo sapiens; test: Inhibition of CK1 (unknown origin)
[32] = biological target: T5, Aurora kinase A (Homo sapiens) (UniProt O14965); test: Inhibition of Aurora A kinase (unknown origin)
T5 sequence (whole entry): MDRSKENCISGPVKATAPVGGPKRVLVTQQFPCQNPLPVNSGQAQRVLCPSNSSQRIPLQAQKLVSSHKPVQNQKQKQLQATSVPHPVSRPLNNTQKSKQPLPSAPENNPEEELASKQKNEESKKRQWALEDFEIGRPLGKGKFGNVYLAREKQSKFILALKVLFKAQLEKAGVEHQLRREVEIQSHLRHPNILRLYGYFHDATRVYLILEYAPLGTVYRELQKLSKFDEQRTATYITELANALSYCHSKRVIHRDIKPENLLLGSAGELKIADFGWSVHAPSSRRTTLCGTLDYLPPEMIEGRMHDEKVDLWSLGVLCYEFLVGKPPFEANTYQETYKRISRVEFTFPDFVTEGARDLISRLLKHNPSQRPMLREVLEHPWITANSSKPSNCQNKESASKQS

T3 sequence (Q9Y2I7 whole entry, the tested form may be a part): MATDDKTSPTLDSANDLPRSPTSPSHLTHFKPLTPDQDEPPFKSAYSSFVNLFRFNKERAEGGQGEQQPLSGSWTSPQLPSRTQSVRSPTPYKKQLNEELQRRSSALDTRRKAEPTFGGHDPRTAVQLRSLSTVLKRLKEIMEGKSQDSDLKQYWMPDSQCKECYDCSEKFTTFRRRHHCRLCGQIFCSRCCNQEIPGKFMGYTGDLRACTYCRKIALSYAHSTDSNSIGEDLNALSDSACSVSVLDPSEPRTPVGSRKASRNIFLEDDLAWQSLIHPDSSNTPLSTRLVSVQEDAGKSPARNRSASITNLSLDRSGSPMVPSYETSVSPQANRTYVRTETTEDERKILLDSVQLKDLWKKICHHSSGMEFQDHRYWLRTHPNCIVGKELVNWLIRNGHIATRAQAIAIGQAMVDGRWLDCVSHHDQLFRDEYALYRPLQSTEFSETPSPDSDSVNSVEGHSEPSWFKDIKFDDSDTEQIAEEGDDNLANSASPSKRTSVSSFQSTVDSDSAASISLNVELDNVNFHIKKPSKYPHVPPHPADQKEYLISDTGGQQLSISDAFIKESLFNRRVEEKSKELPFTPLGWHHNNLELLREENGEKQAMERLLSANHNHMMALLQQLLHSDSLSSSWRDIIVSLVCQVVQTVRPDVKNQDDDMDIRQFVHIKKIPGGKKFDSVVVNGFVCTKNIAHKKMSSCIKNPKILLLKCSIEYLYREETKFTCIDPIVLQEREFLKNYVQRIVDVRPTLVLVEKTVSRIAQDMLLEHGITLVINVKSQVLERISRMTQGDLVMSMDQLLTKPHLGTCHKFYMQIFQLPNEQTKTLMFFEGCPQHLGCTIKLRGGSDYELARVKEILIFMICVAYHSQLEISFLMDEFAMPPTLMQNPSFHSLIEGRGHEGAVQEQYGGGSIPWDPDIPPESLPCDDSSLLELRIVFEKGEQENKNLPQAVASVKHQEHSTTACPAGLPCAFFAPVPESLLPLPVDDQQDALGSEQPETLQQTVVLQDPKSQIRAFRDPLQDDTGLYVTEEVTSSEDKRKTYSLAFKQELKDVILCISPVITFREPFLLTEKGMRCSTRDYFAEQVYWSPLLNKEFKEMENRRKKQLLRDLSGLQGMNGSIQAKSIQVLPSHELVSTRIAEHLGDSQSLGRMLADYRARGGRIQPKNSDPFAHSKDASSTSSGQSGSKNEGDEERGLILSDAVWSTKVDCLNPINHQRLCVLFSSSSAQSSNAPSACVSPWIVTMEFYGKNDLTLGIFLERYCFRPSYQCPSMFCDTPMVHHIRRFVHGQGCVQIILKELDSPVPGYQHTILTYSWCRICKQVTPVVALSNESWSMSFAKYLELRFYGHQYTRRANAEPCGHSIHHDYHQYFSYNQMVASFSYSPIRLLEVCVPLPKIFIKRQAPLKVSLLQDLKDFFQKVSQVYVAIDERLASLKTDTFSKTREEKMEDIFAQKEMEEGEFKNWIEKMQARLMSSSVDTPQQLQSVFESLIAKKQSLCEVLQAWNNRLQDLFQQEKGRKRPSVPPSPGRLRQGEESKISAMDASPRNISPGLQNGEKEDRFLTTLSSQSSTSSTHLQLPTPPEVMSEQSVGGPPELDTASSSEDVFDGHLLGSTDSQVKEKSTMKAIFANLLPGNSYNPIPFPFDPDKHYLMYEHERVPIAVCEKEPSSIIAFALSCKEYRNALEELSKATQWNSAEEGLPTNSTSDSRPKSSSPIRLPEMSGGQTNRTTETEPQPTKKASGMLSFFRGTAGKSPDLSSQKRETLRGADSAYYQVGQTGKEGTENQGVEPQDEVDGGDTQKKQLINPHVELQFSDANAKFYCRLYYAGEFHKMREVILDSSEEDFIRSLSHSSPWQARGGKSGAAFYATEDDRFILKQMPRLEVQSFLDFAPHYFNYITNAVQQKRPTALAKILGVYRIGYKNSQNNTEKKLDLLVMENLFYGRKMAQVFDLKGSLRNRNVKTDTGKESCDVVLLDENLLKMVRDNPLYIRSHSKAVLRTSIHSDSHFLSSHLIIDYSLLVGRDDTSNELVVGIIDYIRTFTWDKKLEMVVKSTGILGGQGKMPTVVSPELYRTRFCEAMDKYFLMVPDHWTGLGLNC
T1 sequence (P45983 whole entry): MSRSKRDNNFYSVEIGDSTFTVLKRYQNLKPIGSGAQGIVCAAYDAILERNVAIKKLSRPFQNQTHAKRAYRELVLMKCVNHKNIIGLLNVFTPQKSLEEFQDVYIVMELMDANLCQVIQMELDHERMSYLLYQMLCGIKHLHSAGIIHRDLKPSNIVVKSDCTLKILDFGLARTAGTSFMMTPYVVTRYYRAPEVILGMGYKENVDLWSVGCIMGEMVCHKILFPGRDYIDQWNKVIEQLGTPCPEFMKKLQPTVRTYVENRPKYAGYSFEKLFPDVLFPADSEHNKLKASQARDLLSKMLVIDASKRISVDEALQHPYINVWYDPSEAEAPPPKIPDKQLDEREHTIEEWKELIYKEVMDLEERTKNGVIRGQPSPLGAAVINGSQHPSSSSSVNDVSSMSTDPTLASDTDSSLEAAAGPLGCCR
T4 sequence (Q16539 whole entry): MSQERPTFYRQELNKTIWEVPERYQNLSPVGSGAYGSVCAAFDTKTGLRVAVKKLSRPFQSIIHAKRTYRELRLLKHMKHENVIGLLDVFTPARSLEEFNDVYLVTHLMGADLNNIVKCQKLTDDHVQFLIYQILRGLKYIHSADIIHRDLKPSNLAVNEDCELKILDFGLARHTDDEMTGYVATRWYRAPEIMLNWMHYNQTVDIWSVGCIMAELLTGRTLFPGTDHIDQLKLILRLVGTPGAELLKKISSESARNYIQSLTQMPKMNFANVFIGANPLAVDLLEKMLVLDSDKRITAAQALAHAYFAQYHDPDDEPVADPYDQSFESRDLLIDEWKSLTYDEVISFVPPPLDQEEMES
Sequence of Epithelial discoidin domain-containing receptor 1 (Homo sapiens) (Q08345 whole entry, the tested form may be a part): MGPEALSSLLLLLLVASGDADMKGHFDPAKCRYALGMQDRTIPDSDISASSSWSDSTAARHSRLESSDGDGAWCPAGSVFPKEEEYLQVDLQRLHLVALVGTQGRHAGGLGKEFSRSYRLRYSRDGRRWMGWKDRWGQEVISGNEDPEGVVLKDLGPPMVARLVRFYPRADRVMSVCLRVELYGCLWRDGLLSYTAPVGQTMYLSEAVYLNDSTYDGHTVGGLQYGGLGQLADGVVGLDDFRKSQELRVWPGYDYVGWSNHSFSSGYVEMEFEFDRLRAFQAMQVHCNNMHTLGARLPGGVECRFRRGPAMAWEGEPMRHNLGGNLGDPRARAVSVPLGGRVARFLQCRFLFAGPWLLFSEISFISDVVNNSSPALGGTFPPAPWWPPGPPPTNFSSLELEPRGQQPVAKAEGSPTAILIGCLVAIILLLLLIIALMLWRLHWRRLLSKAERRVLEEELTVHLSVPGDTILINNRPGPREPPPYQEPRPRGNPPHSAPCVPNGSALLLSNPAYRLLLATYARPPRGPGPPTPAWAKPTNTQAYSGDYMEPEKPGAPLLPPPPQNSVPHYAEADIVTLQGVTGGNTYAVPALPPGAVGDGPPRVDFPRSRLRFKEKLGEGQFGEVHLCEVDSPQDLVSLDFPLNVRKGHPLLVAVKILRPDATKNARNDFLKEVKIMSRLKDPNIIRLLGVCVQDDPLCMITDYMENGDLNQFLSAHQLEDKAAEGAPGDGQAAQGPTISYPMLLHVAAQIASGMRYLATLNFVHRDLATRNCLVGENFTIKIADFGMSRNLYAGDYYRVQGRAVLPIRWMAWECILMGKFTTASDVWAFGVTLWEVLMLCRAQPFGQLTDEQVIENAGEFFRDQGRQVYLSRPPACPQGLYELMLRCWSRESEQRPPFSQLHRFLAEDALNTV

Row | Compound | IC50 [1] [nM] | IC50 [2] [nM] | Ratio IC50 (Homo sapiens [3]) | further results
1 | CN(C)C/C=C/C(=O)Nc1ccc(C(=O)NC2CCCC(Nc3nccc(-c4c(-c5ccccc5)nn5ccccc45)n3)C2)cc1 (configuration not stated) | 475 | 44 | 11 | –
2 | O=c1ncn2nc(Sc3ccc(F)cc3F)ccc2c1-c1c(Cl)cccc1Cl [NEFLAMAPIMOD] | – | – | – | IC50 [4]: 10000 nM
3 | CN(C)C/C=C/C(=O)Nc1ccc(C(=O)N2CCCC[C@@H](Nc3nccc(-c4c(-c5ccccc5)nn5ccccc45)n3)C2)cc1 | 387 | 17 | 23 | –
4 | Cc1cccn2nc(-c3ccccc3)c(-c3ccnc(N[C@H]4CCN(C(=O)c5ccc(NC(=O)/C=C/CN(C)C)cc5)C4)n3)c12 | – | – | 8 | –
5 | CN(C)C/C=C/C(=O)Nc1ccc(C(=O)N2CCC[C@H](Nc3nccc(-c4c(-c5ccccc5)nn5ccccc45)n3)C2)cc1 | 53 | 5 | 10 | –
6 | CN(C)C/C=C/C(=O)Nc1ccc(C(=O)N2CC[C@H](Nc3nccc(-c4c(-c5ccc(F)cc5)nn5ccccc45)n3)C2)cc1 | 67 | 4 | 17 | –
7 | CN(C)CCCC(=O)Nc1ccc(C(=O)N2CC[C@H](Nc3nccc(-c4c(-c5ccccc5)nn5ccccc45)n3)C2)cc1 | – | – | – | IC50 [5]: > 3000 nM; inhibition [6]: inactive
8 | CN(C)C/C=C/C(=O)Nc1ccc(C(=O)N2CCCC[C@H](Nc3nccc(-c4c(-c5ccccc5)nn5ccccc45)n3)C2)cc1 | 256 | 28 | 9 | –
9 | Cc1cc(NC(=O)c2cccc(NC(=O)/C=C/CN(C)C)c2)ccc1Nc1nccc(-c2cccnc2)n1 | – | – | – | Activity (MM1.S [7]): inactive; Activity (ANBL-6 [8]): inactive; Activity [9]: Active; Activity (MM1.S [10]): inactive; Activity (ANBL-6 [11]): inactive; Activity [12]: Active; Activity (MM1.S [13]): inactive
10 | CN(C)C/C=C/C(=O)Nc1ccc(C(=O)N2CCC[C@@H](Nc3nccc(-c4c(-c5ccccc5)nn5ccccc45)n3)C2)cc1 | 470 | 17 | 28 | –
11 | CN(C)C/C=C/C(=O)Nc1ccc(C(=O)N2CC[C@H](Nc3nccc(-c4c(-c5cccc(Cl)c5)nn5ccccc45)n3)C2)cc1 | 74 | 4 | 19 | –
12 | CN(C)C/C=C/C(=O)Nc1ccc(C(=O)N2CC[C@@H](Nc3nccc(-c4c(-c5ccccc5)nn5ccccc45)n3)C2)cc1 | 10 | 2 | 5 | –
13 | O[C@H]1CC[C@H](Nc2ncc3nc(Nc4c(F)cc(F)cc4F)n([C@H]4CCOC4)c3n2)CC1 [TANZISERTIB] | – | – | – | IC50 [4]: > 30000 nM; Activity (MM1.S [14]): inactive; Activity (HAP1): inactive
14 | CN(C)C/C=C/C(=O)Nc1ccc(C(=O)N2CC[C@H](Nc3nccc(-c4c(-c5ccc(Cl)cc5)nn5ccccc45)n3)C2)cc1 | 62 | 7 | 9 | –
15 | CN(C)C/C=C/C(=O)Nc1ccc(C(=O)N2CC[C@H](Nc3nccc(-c4c(-c5ccccc5)nn5ccccc45)n3)C2)cc1 | 166 | 5 | 33 | IC50 [5]: 292 nM; inhibition [15]: Active; inhibition [16]: Active; inhibition (Homo sapiens [17]): Active; inhibition (SUM159PT): Active; inhibition [18]: Active; inhibition [19]: Active; Activity [20]: 100%; inhibition [21]: Active; Kd [22]: 270 nM; inhibition [23]: Active; inhibition [24]: Active; inhibition [25]: Active; inhibition [26]: Active
16 | Cc1ccc2c(-c3ccnc(N[C@H]4CCN(C(=O)c5ccc(NC(=O)/C=C/CN(C)C)cc5)C4)n3)c(-c3ccccc3)nn2c1 | 18 | 1 | 18 | –
17 | CN(C)C/C=C/C(=O)Nc1ccc(C(=O)N2CC[C@H](Nc3ncc(Cl)c(-c4c(-c5ccccc5)nn5ccccc45)n3)C2)cc1 | 3050 | 483 | 6 | –
18 | CN(C)C/C=C/C(=O)Nc1ccc(C(=O)Nc2cccc(Nc3nccc(-c4c(-c5ccccc5)nn5ccccc45)n3)c2)cc1 | 724 | 8.3 | – | inhibition [27]: Active; inhibition [28]: Active; inhibition [29]: Active; inhibition [30]: Active; inhibition (Homo sapiens [31]): Active; inhibition [32]: Active
